From ChEMBL document CHEMBL1926562, “Design, synthesis and biological activity of sphingosine kinase 2 selective inhibitors” (Bioorg Med Chem, 2012) come the findings set out here.

Test [1] deals with T1, Sphingosine kinase 2 (Mus musculus) (UniProt Q9JIA7).
T1 sequence (whole entry): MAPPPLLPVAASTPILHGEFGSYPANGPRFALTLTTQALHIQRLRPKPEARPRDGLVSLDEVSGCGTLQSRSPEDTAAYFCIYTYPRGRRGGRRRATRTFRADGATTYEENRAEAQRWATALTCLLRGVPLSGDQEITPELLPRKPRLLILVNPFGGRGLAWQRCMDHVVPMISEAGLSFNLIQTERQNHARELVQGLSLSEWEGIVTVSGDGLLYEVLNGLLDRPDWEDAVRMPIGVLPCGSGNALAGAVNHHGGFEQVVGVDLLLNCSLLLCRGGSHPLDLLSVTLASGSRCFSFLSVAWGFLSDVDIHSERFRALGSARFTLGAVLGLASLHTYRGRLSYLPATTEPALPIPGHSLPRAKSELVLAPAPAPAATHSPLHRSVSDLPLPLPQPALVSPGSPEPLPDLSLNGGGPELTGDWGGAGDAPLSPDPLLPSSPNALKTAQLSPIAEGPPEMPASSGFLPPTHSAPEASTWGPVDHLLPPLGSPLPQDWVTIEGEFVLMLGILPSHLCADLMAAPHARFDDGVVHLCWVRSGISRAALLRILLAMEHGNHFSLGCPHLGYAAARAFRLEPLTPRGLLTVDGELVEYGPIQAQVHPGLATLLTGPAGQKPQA
The test is described as follows: Inhibition of mouse SphK2 expressed in baculovirus infected Sf9 insect cells assessed as remaining activity using sphingosine and [gamma-(32)P]-ATP at 100 uM by scintillation proximity counting. Put shortly: (§1)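 Enzyme source: supernatant (10,000×g) of homogenized Sf9 cells infected with recombinant virus for 72 h, 2-3 μg protein per reaction. Sphingosine substrate at 10 μM for SphK1 and 5 μM for SphK2. Initial screen used inhibitor at 100 μM, with some compounds at 10 μM. Read-out is percent of remaining kinase activity, averaged over three experiments.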

The target of test [2] is T2, Sphingosine kinase 1 (Homo sapiens, UniProt Q9NYA1). In words: Inhibition of human SphK1 expressed in baculovirus infected Sf9 insect cells assessed as remaining activity using sphingosine and [gamma-(32)P]-ATP as substrate at 100 uM by scintillation proximity counting. Put shortly: as §1
In general terms: Scintillation proximity formats need no separation of bound from free tracer.

The target in test [3] is T1, Sphingosine kinase 2 (Mus musculus). In words: Inhibition of mouse SphK2 expressed in baculovirus infected Sf9 insect cells assessed as remaining activity using sphingosine and [gamma-(32)P]-ATP at 10 uM by scintillation proximity counting. A digest of the protocol:
as §1

The target is the same in test [4]. The test is described as follows: Inhibition of mouse SphK2 expressed in baculovirus infected Sf9 insect cells using sphingosine and [gamma-(32)P]-ATP at 10 uM by scintillation proximity counting. Put shortly:
as §1

Test [5] concerns the target T2, Sphingosine kinase 1. The test is described as follows: Inhibition of human SphK1 expressed in baculovirus infected Sf9 insect cells using sphingosine and [gamma-(32)P]-ATP by scintillation proximity assay. A digest of the protocol: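 Ki calculated as Ki = [I]/(K′m/Km – 1), using a sphingosine Km of 10 μM for SphK1 and 5 μM for SphK2. Enzyme came from infected Sf9 cell extract (10,000×g supernatant, 2-3 μg protein).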

Test [6] is described as follows: Selectivity ratio of Ki/Km for human SphK1 to Ki/Km for mouse SphK2. Put shortly:
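Selectivity calculated as (Ki/Km)SphK1 divided by (Ki/Km)SphK2, with sphingosine Km taken as 10 μM for SphK1 and 5 μM for SphK2.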

A further test concerns the target T3, Sphingosine kinase 2 (Mus musculus, UniProt Q9JIA7).
T3 sequence (Q9JIA7 whole entry): T1 sequence (whole entry)
In words: Inhibition of mouse SphK2 expressed in baculovirus infected Sf9 insect cells using sphingosine and [gamma-(32)P]-ATP by scintillation proximity assay.

pKi: −log10 of the molar value. Activity calls are given as the source filed them. The rule behind the calls is not given here.

T2 sequence (Q9NYA1 whole entry): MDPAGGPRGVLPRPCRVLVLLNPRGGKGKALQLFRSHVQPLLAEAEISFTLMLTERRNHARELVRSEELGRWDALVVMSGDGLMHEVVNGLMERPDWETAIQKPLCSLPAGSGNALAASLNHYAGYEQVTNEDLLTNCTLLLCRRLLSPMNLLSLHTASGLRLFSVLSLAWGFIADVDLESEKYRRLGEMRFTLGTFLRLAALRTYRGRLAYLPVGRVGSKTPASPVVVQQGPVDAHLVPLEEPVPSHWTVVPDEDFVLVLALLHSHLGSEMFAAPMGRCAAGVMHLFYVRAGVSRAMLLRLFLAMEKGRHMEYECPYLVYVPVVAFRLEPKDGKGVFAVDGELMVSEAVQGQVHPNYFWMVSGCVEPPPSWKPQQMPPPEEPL

For `CCCCCCCCc1ccc([C@H]2CC[C@H](NCCCC)CC2)cc1`, the Activity in test [1] turned out to be 20.1%; at Sphingosine kinase 1 [2] it was 20.5%.

As to `C=CCN[C@H]1CC[C@H](c2ccc(CCCCCCCC)cc2)CC1`, the Activity in test [1] stood at 5.7%; at Sphingosine kinase 1 [2], 19%.

As to `CCCCCCCCc1ccc(-c2cnc(N)cn2)cc1`, in test [3], the Activity is 99%.

Turning to `CCCCCCCCc1ccc([C@H]2CC[C@H](O)CC2)cc1`, the Activity came out at 70.9% in test [1] and 113% on Sphingosine kinase 1 [2].

As to `CCCCCCCCc1ccc([C@H]2CC[C@@H]([N+](C)(C)CCC)CC2)cc1`, in test [4], the inhibition entry is “Active”. Also, the Activity in test [1] was 3.2%; at Sphingosine kinase 1 [2] it was 25.1%.

On to `CCCCCCCCc1ccc(-c2ccc(-n3ccccc3=O)nc2)cc1`, for which the Activity in test [3] worked out at 93.7%.

Regarding `CCCCCCCCc1ccc(C2CCC(N)(C#N)CC2)cc1` (stereo unspecified), the Activity is 61.8% in test [1] and 101% at Sphingosine kinase 1 [2].

Consider `CCCCCCCCc1ccc([C@H]2CC[C@H](N(C)C)CC2)cc1`, for which the Activity in test [1] came out at 9%; on Sphingosine kinase 1 [2], 46.3%. Besides, the negative logarithm of the Ki (pKi) was 4.40 on Sphingosine kinase 1 [5] and 4.57 at Sphingosine kinase 2. Further, in test [6], the Selectivity ratio is 0.74.

With `CCCCCCCCc1ccc([C@H]2CC[C@H](N)CC2)cc1`, the Activity was determined as 25% in test [1] and 47% at Sphingosine kinase 1 [2]. Besides, the pKi on Sphingosine kinase 1 [5] is 4.49; at Sphingosine kinase 2, 4.54. In test [6], the Selectivity ratio was 0.55.

`CCCCCCCCc1ccc([C@H]2CC[C@@H](NCCO)CC2)cc1`: the figures for the Activity (in test [1]; at Sphingosine kinase 1 [2]) were 8.9% and 22.4%, respectively.

As for `CCCCCCCCc1ccc([C@H]2CC[C@@H](NCc3ccccc3)CC2)cc1`, the results for the Activity (in test [1]; on Sphingosine kinase 1 [2]) were 67.2% and 98.4%, respectively.

Turning to `CCCCCCCCc1ccc([C@H]2CC[C@H]([N+](C)(C)Cc3ccccc3)CC2)cc1`, the Activity in test [1] stood at 8.3%; on Sphingosine kinase 1 [2] it was 25.7%.

With `CCCCCCCCc1ccc([C@H]2CC[C@H](NCc3ccncc3)CC2)cc1`, the Activity came to 23% in test [1] and 33% on Sphingosine kinase 1 [2].

`C=CCN[C@H]1CC[C@@H](c2ccc(CCCCCCCC)cc2)CC1`: the values for the Activity (in test [1]; at Sphingosine kinase 1 [2]) were 100% and 91.8%, respectively.

With `C=CC[N+](C)(C)[C@H]1CC[C@H](c2ccc(CCCCCCCC)cc2)CC1`, the Activity in test [1] is 2.1%; at Sphingosine kinase 1 [2], 30.4%.

As to `CCCCCCCCc1ccc([C@H]2CC[C@@H](NCCCC)CC2)cc1`, the Activity is 60.6% in test [1] and 100% on Sphingosine kinase 1 [2].

For `C#CCN[C@H]1CC[C@H](c2ccc(CCCCCCCC)cc2)CC1`, the Activity in test [1] stood at 100%; at Sphingosine kinase 1 [2], 109%.

Consider `CCCCCCCCc1ccc([C@H]2CC[C@H]([N+](C)(C)CCO)CC2)cc1`, for which the values for the Activity (in test [1]; on Sphingosine kinase 1 [2]) were 3% and 10.5%, respectively. For the same compound, the pKi on Sphingosine kinase 1 [5] is 4.15; at Sphingosine kinase 2, 4.85. Moreover, the Selectivity ratio in test [6] amounted to 2.5.

Take `CCCCCCCCc1ccc(C2CCC(=NO)CC2)cc1` (stereo unspecified): the Activity in test [1] was determined as 56.5%; on Sphingosine kinase 1 [2] it was 130%.

Consider `CCCCCCCCc1ccc([C@H]2CC[C@@H](NC(C)C)CC2)cc1`, for which the Activity in test [1] stood at 16.5%; on Sphingosine kinase 1 [2] it was 90%.

For the compound `CCCCCCCCc1ccc(C2CCC(=CCO)CC2)cc1` (stereo unspecified), the Activity in test [1] was 66.7%; at Sphingosine kinase 1 [2] it was 100%.

Regarding `CCCCCCCCc1ccc([C@H]2CC[C@@H](N(C)CCC)CC2)cc1`, the Activity in test [1] is 65.5%; at Sphingosine kinase 1 [2], 90.7%.

As for `CCCCCCCCc1ccc(C2CCC(=CC(=O)OC)CC2)cc1` (stereo unspecified), the Activity (in test [1]; on Sphingosine kinase 1 [2]) was 101% throughout.

Turning to `CCCCCCCCc1ccc(-c2cccc(N3CCNCC3)n2)cc1`, the Activity in test [3] was determined as 87.3%.

Turning to `CCCCCCCCc1ccc([C@H]2CC[C@H](NC(C)C)CC2)cc1`, the Activity in test [1] stood at 23.9%; at Sphingosine kinase 1 [2], 24.6%.

Turning to `CCCCCCCCc1ccc([C@H]2CC[C@H](NCCO)CC2)cc1`, the Activity in test [1] was determined as 8.5%; on Sphingosine kinase 1 [2] it was 21.6%. The figures for the pKi at Sphingosine kinase 1 [5] and on Sphingosine kinase 2 were 4.66 and 4.42, respectively. Moreover, in test [6], the Selectivity ratio was determined as 1.23.

Regarding `CCCCCCCCc1ccc([C@H]2CC[C@H]([N+](C)(C)C(C)C)CC2)cc1`, the Activity in test [1] was found to be 11.5%; at Sphingosine kinase 1 [2], 49.1%. Also, the pKi on Sphingosine kinase 1 [5] was less than 4.00; on Sphingosine kinase 2, 4.48.

In the case of `CCCCCCCCc1ccc([C@H]2CC[C@H](NCCC)CC2)cc1`, the Activity was 5.5% in test [1] and 15.8% on Sphingosine kinase 1 [2].

Regarding `CCCCCCCCc1ccc([C@H]2CC[C@H](NCc3ccccc3)CC2)cc1`, the Activity turned out to be 53.3% in test [1] and 83.9% at Sphingosine kinase 1 [2].

For `CCCCCCCCc1ccc([C@H]2CC[C@@H](NC3CC3)CC2)cc1`, the Activity in test [1] came to 116%; at Sphingosine kinase 1 [2], 113%.

Take `C#CCN[C@H]1CC[C@@H](c2ccc(CCCCCCCC)cc2)CC1`: the results for the Activity (in test [1]; on Sphingosine kinase 1 [2]) were 101% and 100%, respectively.

For the compound `CCCCCCCCc1ccc([C@H]2CC[C@@H](NC)CC2)cc1`, the Activity was 5.4% in test [1] and 69.8% on Sphingosine kinase 1 [2]. For the same compound, the pKi was less than 4.00 on Sphingosine kinase 1 [5] and 4.40 at Sphingosine kinase 2.

With `CCCCCCCCc1ccc([C@H]2CC[C@@H]([N+](C)(C)C)CC2)cc1`, in test [4], the inhibition result is “Active”. Moreover, the Activity in test [1] amounted to 8.3%; at Sphingosine kinase 1 [2], 65.8%.

As for `CCCCCCCCc1ccc([C@H]2CC[C@H](N(C)CCC)CC2)cc1`, the Activity worked out at 45.9% in test [1] and 77% on Sphingosine kinase 1 [2].

For `CCCCCCCCc1ccc([C@H]2CC[C@@H](N(C)C(C)C)CC2)cc1`, the Activity came out at 101% in test [1] and 113% on Sphingosine kinase 1 [2].

Take `CCCCCCCCc1ccc([C@H]2CC[C@@H]([N+](C)(C)C(C)C)CC2)cc1`: the inhibition result in test [4] is “Active”. The Activity in test [1] is 10.4%; on Sphingosine kinase 1 [2], 101%.

Take `CCCCCCCCc1ccc([C@H]2CC[C@@H](N(C)C)CC2)cc1`: the Activity in test [1] was found to be 50.8%; on Sphingosine kinase 1 [2] it was 83.9%.

With `CCCCCCCCc1ccc(C2CCC(O)(C[N+](=O)[O-])CC2)cc1` (stereo unspecified), the Activity in test [1] amounted to 52.7%; at Sphingosine kinase 1 [2], 100%.

Turning to `CCCCCCCCc1ccc([C@H]2CC[C@H](NC)CC2)cc1`, the figures for the Activity (in test [1]; at Sphingosine kinase 1 [2]) were 7.7% and 15.7%, respectively.

Consider `CCCCCCCCc1ccc([C@H]2CC[C@@H]([N+](C)(C)CCO)CC2)cc1`, for which the inhibition result in test [4] was “Active”. The Activity in test [1] turned out to be 32.6%; at Sphingosine kinase 1 [2] it was 80.9%.

Take `CCCCCCCCc1ccc([C@H]2CC[C@@H](NCCC)CC2)cc1`: the results for the Activity (in test [1]; at Sphingosine kinase 1 [2]) were 18.3% and 75.6%, respectively.

Regarding `CCCCCCCCc1ccc([C@H]2CC[C@H](NC3CC3)CC2)cc1`, the Activity in test [1] came to 77%; at Sphingosine kinase 1 [2], 65%.

A word on the pKi: it is −log10 of the Ki, conventionally taken in molar units. Low readings indicate a high Ki, high ones a low Ki.
